Activity calls are given as the source filed them. The calls are words filed in the database; no cut-off is given here.
Target: Histone deacetylase 1 (Homo sapiens, UniProt Q13547)
Assay: Inhibition of HDAC1 purified from HEK293 cells by Western blot
Assay type: cell-free
Conditions: not given

Chain of Histone deacetylase 1 (Q13547 whole entry): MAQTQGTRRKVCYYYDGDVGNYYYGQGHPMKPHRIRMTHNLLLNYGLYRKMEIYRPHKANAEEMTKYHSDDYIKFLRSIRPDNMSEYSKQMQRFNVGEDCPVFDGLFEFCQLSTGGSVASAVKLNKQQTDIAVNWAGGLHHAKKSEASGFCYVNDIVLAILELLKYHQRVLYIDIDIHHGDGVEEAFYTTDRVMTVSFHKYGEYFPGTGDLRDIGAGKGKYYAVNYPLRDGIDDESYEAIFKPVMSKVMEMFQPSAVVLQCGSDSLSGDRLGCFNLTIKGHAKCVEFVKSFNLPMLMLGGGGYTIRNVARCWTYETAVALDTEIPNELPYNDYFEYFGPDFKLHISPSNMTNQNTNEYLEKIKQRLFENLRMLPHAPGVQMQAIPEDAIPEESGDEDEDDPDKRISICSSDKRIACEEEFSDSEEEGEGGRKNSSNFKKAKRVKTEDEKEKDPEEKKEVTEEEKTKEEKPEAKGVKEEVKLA

Question: With CC(NC(=O)c1ccc(C(=O)C(F)(F)F)s1)c1cccc2ccccc12 (configuration not stated) as the compound, how does the IC50 read?
Answer: 830 nM

Question: With O=C(c1ccc(C(=O)C(F)(F)F)s1)N1CCn2c(-c3ccccc3)cnc2C1 as the compound, how does the IC50 read?
Answer: 4700 nM

Question: Which IC50 does the source give for O=C(NCc1ccccc1Cl)c1ccc(C(=O)C(F)(F)F)s1 here?
Answer: 550 nM

Target: Histone deacetylase 3 (Homo sapiens, UniProt O15379)
Sequence (O15379 whole entry): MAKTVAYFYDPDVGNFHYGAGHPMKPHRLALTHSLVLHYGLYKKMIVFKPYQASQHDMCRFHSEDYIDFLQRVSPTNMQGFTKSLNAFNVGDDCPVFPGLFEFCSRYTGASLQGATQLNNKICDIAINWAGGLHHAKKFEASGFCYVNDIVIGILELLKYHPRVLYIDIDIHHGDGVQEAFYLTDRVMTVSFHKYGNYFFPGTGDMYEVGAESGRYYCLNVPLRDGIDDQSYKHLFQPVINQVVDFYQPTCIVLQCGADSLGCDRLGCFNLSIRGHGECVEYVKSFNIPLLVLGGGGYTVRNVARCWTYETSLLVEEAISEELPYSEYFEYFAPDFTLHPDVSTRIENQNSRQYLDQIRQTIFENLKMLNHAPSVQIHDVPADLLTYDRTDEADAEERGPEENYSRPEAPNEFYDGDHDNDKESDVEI
Assay: Inhibition of HDAC3 purified from HEK293 cells by Western blot
Assay type: cell-free
Conditions: not given

Question: For CC(NC(=O)c1ccc(C(=O)C(F)(F)F)s1)c1cccc2ccccc12 (configuration not stated), which IC50 is on record?
Answer: 840 nM

Question: For O=C(c1ccc(C(=O)C(F)(F)F)s1)N1CCn2c(-c3ccccc3)cnc2C1, which IC50 is on record?
Answer: > 5000 nM

Test system: not listed separately
Assay: Inhibition of histidine-tagged HDAC4 wild type catalytic domain purified from Escherichia coli after 10 mins
Conditions: not given
Summary of the method: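 His-tagged HDAC4 catalytic domain (653-1084) expressed in E. coli. Trifluoroacetamide substrate then added for 1 h at 37 °C. Stopped with developer/TSA; fluorescence read at ex 360/em 460. IC50 values are means of >2 experiments.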

Question: With COc1cccc(N2CCN(C(=O)c3ccc(C(=O)C(F)(F)F)s3)CC2)c1 as the compound, how does the IC50 read?
Answer: 480 nM

Question: For Cc1noc(-c2ccc(C(=O)C(F)(F)F)s2)n1, which IC50 is on record?
Answer: 75 nM

Question: Which IC50 does the source give for CN(Cc1ccc2nccnc2c1)C(=O)c1ccc(C(=O)C(F)(F)F)s1 here?
Answer: 100 nM

Question: For CC(NC(=O)c1ccc(C(=O)C(F)(F)F)s1)c1cccc2ccccc12 (configuration not stated), which IC50 is on record?
Answer: 170 nM

Question: With O=C(c1ccc(C(=O)C(F)(F)F)s1)N1CCn2c(-c3ccccc3)cnc2C1 as the compound, how does the IC50 read?
Answer: 300 nM

Question: Which IC50 does the source give for O=C(NCc1ccccc1Cl)c1ccc(C(=O)C(F)(F)F)s1 here?
Answer: 100 nM

Target: T1, Protein deacetylase HDAC6 (Homo sapiens, UniProt Q9UBN7)
T1 sequence (Q9UBN7 whole entry): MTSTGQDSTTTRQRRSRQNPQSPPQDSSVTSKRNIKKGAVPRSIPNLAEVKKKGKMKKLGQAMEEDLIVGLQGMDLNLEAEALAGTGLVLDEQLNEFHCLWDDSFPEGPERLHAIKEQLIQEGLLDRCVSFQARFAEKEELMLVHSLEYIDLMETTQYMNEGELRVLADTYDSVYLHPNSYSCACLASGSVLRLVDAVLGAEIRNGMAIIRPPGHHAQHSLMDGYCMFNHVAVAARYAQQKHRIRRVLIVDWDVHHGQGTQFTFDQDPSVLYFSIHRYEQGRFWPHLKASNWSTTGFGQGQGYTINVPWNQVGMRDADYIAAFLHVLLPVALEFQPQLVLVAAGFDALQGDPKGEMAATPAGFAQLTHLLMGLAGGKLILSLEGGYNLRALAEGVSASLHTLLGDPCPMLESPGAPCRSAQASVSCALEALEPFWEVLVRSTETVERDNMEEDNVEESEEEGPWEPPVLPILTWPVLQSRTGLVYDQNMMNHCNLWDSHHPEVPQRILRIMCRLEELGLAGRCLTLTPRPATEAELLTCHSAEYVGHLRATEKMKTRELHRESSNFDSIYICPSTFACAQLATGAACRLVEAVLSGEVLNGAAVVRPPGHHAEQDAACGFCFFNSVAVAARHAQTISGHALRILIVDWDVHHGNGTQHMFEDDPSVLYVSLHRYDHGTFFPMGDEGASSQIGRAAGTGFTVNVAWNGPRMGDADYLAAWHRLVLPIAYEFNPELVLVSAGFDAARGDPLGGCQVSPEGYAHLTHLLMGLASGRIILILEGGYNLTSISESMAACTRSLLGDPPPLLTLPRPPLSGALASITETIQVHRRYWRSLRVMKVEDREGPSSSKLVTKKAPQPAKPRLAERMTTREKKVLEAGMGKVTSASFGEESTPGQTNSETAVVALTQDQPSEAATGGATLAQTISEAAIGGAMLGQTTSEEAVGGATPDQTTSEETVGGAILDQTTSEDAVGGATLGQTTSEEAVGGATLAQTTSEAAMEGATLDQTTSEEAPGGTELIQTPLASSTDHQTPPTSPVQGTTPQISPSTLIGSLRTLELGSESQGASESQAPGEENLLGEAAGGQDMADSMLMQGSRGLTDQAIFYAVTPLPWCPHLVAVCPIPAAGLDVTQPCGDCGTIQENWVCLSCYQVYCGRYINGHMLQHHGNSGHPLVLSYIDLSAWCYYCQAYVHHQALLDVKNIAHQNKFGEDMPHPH
Assay: Inhibition of HDAC6 purified from HEK293 cells by Western blot
Assay type: cell-free
Conditions: not given

Question: With COc1cccc(N2CCN(C(=O)c3ccc(C(=O)C(F)(F)F)s3)CC2)c1 as the compound, how does the IC50 read?
Answer: 170 nM

Question: With O=C(c1ccc(C(=O)C(F)(F)F)[nH]1)N1CCc2ccccc21 as the compound, how does the IC50 read?
Answer: 580 nM

Question: With O=C(NCC1CCCCC1)c1ccc(C(=O)C(F)(F)F)cn1 as the compound, how does the IC50 read?
Answer: 3320 nM

Question: Which IC50 does the source give for CC(NC(=O)c1ccc(C(=O)C(F)(F)F)s1)c1cccc2ccccc12 (configuration not stated) here?
Answer: 360 nM

Question: With O=C(NCc1ccccc1Cl)c1ccc(C(=O)C(F)(F)F)s1 as the compound, how does the IC50 read?
Answer: 190 nM

Target: Histone deacetylase
Assay: Inhibition of HDAC in human HCT116 cells assessed as alpha-tubulin deacetylation
Assay type: cell-based
Conditions: hct-116
Summary of the method: (§1)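 HCT116 cells treated 24 h. Alpha-tubulin acetylation measured, with the signal from 10 µM SAHA taken as 100% activation. Values are means of >2 experiments.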

Question: Which EC50 does the source give for Cc1noc(-c2ccc(C(=O)C(F)(F)F)s2)n1 here?
Answer: 6500 nM

Question: For CN(Cc1ccc2nccnc2c1)C(=O)c1ccc(C(=O)C(F)(F)F)s1, which EC50 is on record?
Answer: 12000 nM

Target: T2, Histone deacetylase (Homo sapiens) (UniProt Q13547+O15379+Q9UBN7+Q92769+Q9UQL6+Q8WUI4+Q9BY41+Q96DB2+P56524+Q9UKV0+Q969S8)
Assay: Inhibition of HDAC in human HCT116 cells assessed as alpha-tubulin deacetylation at 50 uM after 24 hrs relative to 10 uM SAHA
Assay type: cell-based
Conditions: HCT-116
Summary of the method: as §1

Question: Which inhibition does the source give for COc1cccc(N2CCN(C(=O)c3ccc(C(=O)C(F)(F)F)s3)CC2)c1 here?
Answer: 50%

Target: T2, Histone deacetylase (Homo sapiens)
Assay: Inhibition of HDAC in human HCT116 cells assessed as alpha-tubulin deacetylation up to 10 uM after 24 hrs
Assay type: cell-based
Conditions: HCT-116
Summary of the method: as §1

Question: Which Activity does the source give for O=C(NCc1ccccc1Cl)c1ccc(C(=O)C(F)(F)F)s1 here?
Answer: inactive

Target: T3, Cytochrome P450 2C9 (Homo sapiens, UniProt P11712)
T3 sequence (P11712 whole entry): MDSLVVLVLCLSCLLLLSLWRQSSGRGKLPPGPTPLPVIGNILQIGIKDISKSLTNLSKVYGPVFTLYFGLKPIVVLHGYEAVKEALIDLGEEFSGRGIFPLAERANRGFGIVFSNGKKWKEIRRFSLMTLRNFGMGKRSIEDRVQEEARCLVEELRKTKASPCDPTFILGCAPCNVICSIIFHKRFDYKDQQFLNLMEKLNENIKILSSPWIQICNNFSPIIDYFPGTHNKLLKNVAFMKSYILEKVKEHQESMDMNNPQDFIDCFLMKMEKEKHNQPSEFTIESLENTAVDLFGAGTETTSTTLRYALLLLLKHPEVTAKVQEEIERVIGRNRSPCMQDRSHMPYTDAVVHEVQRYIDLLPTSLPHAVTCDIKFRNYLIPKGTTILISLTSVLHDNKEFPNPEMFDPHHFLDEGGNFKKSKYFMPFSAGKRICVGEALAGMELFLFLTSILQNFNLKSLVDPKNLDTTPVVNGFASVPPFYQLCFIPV
Assay: Inhibition of CYP2C9 in human liver microsomes
Assay type: ADME, Microsome
Conditions: not given
Summary of the method: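 Human liver microsomes. Read-out is tritium released as tritiated water on CYP2C9-mediated 4'-hydroxylation of diclofenac tritiated at the 4' position. IC50 values are means of >2 experiments.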

Question: Which IC50 does the source give for COc1cccc(N2CCN(C(=O)c3ccc(C(=O)C(F)(F)F)s3)CC2)c1 here?
Answer: 5000 nM

Question: Which IC50 does the source give for CC(NC(=O)c1ccc(C(=O)C(F)(F)F)s1)c1cccc2ccccc12 (configuration not stated) here?
Answer: 1400 nM

Target: T3, Cytochrome P450 2C9
Assay: Inhibition of CYP2C9 in human hepatocytes
Assay type: ADME, cell-based, Hepatocyte
Conditions: not given
Summary of the method: (§2)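 Human hepatocytes. Read-out is CYP2C9-mediated 4'-hydroxylation of 4'-tritiated diclofenac, measured as tritiated water. Run without serum and with 10% FBS added. IC50 values are means of >2 experiments.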

Question: With COc1cccc(N2CCN(C(=O)c3ccc(C(=O)C(F)(F)F)s3)CC2)c1 as the compound, how does the IC50 read?
Answer: 8000 nM

Question: For CC(NC(=O)c1ccc(C(=O)C(F)(F)F)s1)c1cccc2ccccc12 (configuration not stated), which IC50 is on record?
Answer: 11000 nM

Target: T3, Cytochrome P450 2C9
Assay: Inhibition of CYP2C9 in human hepatocytes in presence of 10% fetal bovine serum
Assay type: ADME, cell-based, Hepatocyte
Conditions: not given
Summary of the method: as §2

Question: Which IC50 does the source give for COc1cccc(N2CCN(C(=O)c3ccc(C(=O)C(F)(F)F)s3)CC2)c1 here?
Answer: 8000 nM

Question: For CC(NC(=O)c1ccc(C(=O)C(F)(F)F)s1)c1cccc2ccccc12 (configuration not stated), which IC50 is on record?
Answer: 17000 nM

Test system: Hepatocyte
Assay: Toxicity in human hepatocytes by MTS assay
Assay type: cell-based
Conditions: not given

Question: With COc1cccc(N2CCN(C(=O)c3ccc(C(=O)C(F)(F)F)s3)CC2)c1 as the compound, how does the Activity read?
Answer: Non-toxic

Question: For CC(NC(=O)c1ccc(C(=O)C(F)(F)F)s1)c1cccc2ccccc12 (configuration not stated), which Activity is on record?
Answer: Non-toxic

Test system: not listed separately
Assay: Stability in human HCT116 cells by LCMS/MS in presence of 10% fetal bovine serum
Assay type: ADME, cell-based, HCT-116
Conditions: not given
Summary of the method: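 Compounds at 1 and 5 µM incubated with HCT116 cells in medium with 10% FBS for up to 24 h. Aliquots taken over time and analysed by LCMS/MS. A cell-free medium control was run. Half-life was derived.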

Question: Which half-life does the source give for CN(Cc1ccc2nccnc2c1)C(=O)c1ccc(C(=O)C(F)(F)F)s1 here?
Answer: 3.5 h

Question: Which half-life does the source give for CC(NC(=O)c1ccc(C(=O)C(F)(F)F)s1)c1cccc2ccccc12 (configuration not stated) here?
Answer: 3 h

Test system: not listed separately
Assay: Stability in human HCT116 cells S9 fraction by LCMS/MS in presence of NADPH
Assay type: ADME, subcellular
Conditions: not given
Summary of the method: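 S9 at 1 mg/ml with 1 mM NADPH plus a regenerating system, 37 °C with low shaking. Stopped with 1N HCl, centrifuged, supernatant diluted with acetonitrile containing internal standard, analysed by LCMS/MS.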

Question: Which half-life does the source give for O=C(c1ccc(C(=O)C(F)(F)F)[nH]1)N1CCc2ccccc21 here?
Answer: 0.25 h

Question: With Cc1noc(-c2ccc(C(=O)C(F)(F)F)s2)n1 as the compound, how does the half-life read?
Answer: > 2 h

Question: With CN(Cc1ccc2nccnc2c1)C(=O)c1ccc(C(=O)C(F)(F)F)s1 as the compound, how does the half-life read?
Answer: 0.333 h

Question: With O=C(NCC1CCCCC1)c1ccc(C(=O)C(F)(F)F)cn1 as the compound, how does the half-life read?
Answer: > 2 h

Question: For O=C(NCc1ccccc1Cl)c1ccc(C(=O)C(F)(F)F)s1, which half-life is on record?
Answer: 0.25 h

Target: T2, Histone deacetylase (Homo sapiens)
Conditions: HCT-116, 25 uM

Question: With CC(NC(=O)c1ccc(C(=O)C(F)(F)F)s1)c1cccc2ccccc12 (configuration not stated) as the compound, how does the inhibition read?
Answer: 50%

Target: T2, Histone deacetylase (Homo sapiens)
Conditions: HCT-116, 50 uM

Question: With CN(Cc1ccc2nccnc2c1)C(=O)c1ccc(C(=O)C(F)(F)F)s1 as the compound, how does the inhibition read?
Answer: 40%
